Bioassay records (PubChem BioAssay)
Only some compounds are listed: those with a hit (about 2.3% of all), similar ones and a draw of the others.
Pyk2 oligo antag – blocks oligomerization of human Pyk2 in cells. Q14289. Q293 cells, Pyk2 FERM NanoBiT luminescence; stronger effect = lower value. z-score (the deposit names both 25 µM and 10 µM). 99,000 compounds, 0.83% hits. AID 1347419;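 active = Z-score of -3 or lower, scaled per plate to the spread of control and sample wells; inactive = z-score above -3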;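 also: negative z-score means lost luminescence so less FERM oligomerization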
Mac1 fbg inh – inhibitors of human CD11b/CD18 binding to fibrinogen | inhibition, % at 10 µM | P05107+P11215 | 93,000 compounds, 0.54% hits | K562 CD11b/CD18 adhesion to fibrinogen, ATPlite luminescence; Mn2+ added to activate the integrin;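 active = primary inhibition of 50% or more at 10 µM, then 40% or more on retest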
Target sequence (P05107 whole entry, looked up, other chains not shown): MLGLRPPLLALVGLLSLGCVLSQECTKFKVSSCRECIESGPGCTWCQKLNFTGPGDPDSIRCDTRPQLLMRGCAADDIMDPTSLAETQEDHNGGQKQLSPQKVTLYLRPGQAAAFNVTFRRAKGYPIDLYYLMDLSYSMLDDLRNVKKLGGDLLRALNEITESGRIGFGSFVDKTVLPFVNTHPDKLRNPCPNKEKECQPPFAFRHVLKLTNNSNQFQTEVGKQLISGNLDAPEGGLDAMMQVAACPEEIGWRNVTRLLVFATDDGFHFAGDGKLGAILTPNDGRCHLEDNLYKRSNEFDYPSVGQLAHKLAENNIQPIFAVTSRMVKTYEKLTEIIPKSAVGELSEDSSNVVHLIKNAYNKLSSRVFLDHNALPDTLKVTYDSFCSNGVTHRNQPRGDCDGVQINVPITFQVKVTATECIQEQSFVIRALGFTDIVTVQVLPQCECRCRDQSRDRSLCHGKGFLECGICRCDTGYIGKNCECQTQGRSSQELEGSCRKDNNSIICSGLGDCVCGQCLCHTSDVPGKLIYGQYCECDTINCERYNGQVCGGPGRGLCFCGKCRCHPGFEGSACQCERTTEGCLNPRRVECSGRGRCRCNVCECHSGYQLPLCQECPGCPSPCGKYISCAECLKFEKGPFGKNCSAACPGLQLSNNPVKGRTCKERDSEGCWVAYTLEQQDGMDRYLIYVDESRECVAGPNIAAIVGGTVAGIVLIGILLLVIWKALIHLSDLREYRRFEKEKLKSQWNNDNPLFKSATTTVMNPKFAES
CD11b adhes enh – CD11b/CD18-fibrinogen binding enhancement; P05107+P11215; K562 CD11b/CD18 adhesion to fibrinogen, ATPlite luminescence; activation, % at 10 µM; 93,000 compounds, 0.07% hits; AID 1499;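 active = 10 µM primary screen giving 50% or more activity, confirmed by 40% or more on retest at that dose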
tolC growth inh – growth inhibitors of E. coli BW25113 tolC mutant. AID 573. OD615. growth inhibition, % at 10 µM (by protocol). 65,000 compounds, 2.2% hits;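 active = growth inhibition at or above a cutoff equal to the mean over every tested compound plus 3 SD, cut at about 60% in these data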;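 also: growth measured after 20 h incubation at 37 °C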
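Assay system: tolC-deleted E. coli BW25113. Medium: kanamycin-containing LB broth (50 µg/mL). Dosing: 10 µM final, single dose. Timing: bacterial growth with compound for 20 h at 37 °C. Detection: A615 absorbance measurement. Read-out basis: growth inhibition in percent.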
E coli WT exp – growth inhibitors of E. coli BW25113 wild type; growth inhibition, % at 100 µM; OD600 absorbance; 98,000 compounds, 0.15% hits;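 active = growth inhibition above about 50% at one test dose, limit read from the data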;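 also: growth measured after 20 h incubation at 37 °C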
Numbers without * were called inactive; x = not tested or not shown.

SMILES	Pyk2 oligo antag	Mac1 fbg inh	CD11b adhes enh	tolC growth inh	E coli WT exp
COC(=O)c1cc(NC(=O)c2ccc(Cn3cc(Cl)cn3)o2)cc(C(=O)OC)c1	-2.57	-2.9	76.1	29.3	-7.0
N#CC(c1nc2ccccc2nc1N1CCCCC1)S(=O)(=O)c1ccc(Cl)cc1 (stereo unspecified)	x	95.3	-7.3	89.4*	x
COC(=O)/C=C/CSC1=N/C(=C/c2ccc(-n3cncn3)cc2)C(=O)N1	-0.44	x	x	x	3.0
Nc1nc(-c2ccc3ccccc3c2)c(C2(O)C(=O)Nc3c(Br)cc(F)cc32)s1 (stereo unspecified)	0.4	11.5	-5.6	x	-5.0
CCCN1C=CC(=C2C(=O)c3ccccc3C2=O)C=C1	0.99	94.9*	-9.6	2.6	7.0
CCOC(=O)c1c(NC(=S)NC(=O)c2ccc(Cn3cc(Cl)cn3)o2)sc2c1CCC(C)C2 (stereo unspecified)	0.61	-1.5	201.1*	x	-7.0
Cc1ccccc1CSc1nc2n(n1)C(c1cccs1)C1=C(CCCC1=O)N2 (stereo unspecified)	-2.58	-17.9	-0.9	100.0*	-12.0
CCCCOC(=O)CSc1nc2c(cc1C#N)C(=O)CC(C)(C)C2	0.37	-30.0	-1.3	45.5	1.0
c1ccc(-c2nc(NCc3cccnc3)c3ccccc3n2)cc1	-3.67*	-1.9	-0.9	x	18.0
Cc1cc2c(=O)n(CC(=O)NCC(=O)N3CCN(Cc4ccccc4)CC3)cnc2s1	1	-8.7	1.8	-7.4	4.0
Cc1cccc(S(=O)(=O)C(C#N)c2nc3ccccc3nc2N2CCOCC2)c1 (stereo unspecified)	-0.64	57.5*	-0.4	41.9	-4.0
O=C(NCc1ccccc1)c1c[nH]c2ccc(S(=O)(=O)Nc3ccc4c(c3)OCCO4)cc2c1=O	-1.01	-10.1	0.9	61.2*	-14.0
Cc1oc2c(c1C(=O)c1ccc(Cl)cc1)C(=O)C(=O)c1ccccc1-2	-3.61*	-8.8	-4.8	x	1.0
CCCn1c(=O)c(C(=O)Nc2ccccc2)c(O)c2ccccc21	-0.48	x	x	x	x
C=CCn1c(SCC(=O)Nc2ccc3c(c2)CCC3)nnc1-c1cccs1	-1.92	8.0	2.1	76.6*	2.0
c1ccc(-c2nc(N3CCCCCC3)c3ccccc3n2)nc1	-0.42	22.2	-1.7	100.0*	26.0
Cn1c(-c2ccc3c(c2)OCO3)cnc1N	0.64	-26.3	-0.1	90.8*	-2.0
COc1ccc(-c2nnc(N3CCC(C)CC3)c3ccccc23)cc1	0	x	x	x	-6.0
CCCn1c(SCc2cc(=O)oc3ccc4ccccc4c23)n[nH]c1=O	1.83	-12.9	-3.9	18.8	5.0
CN(C)/C=C(/C#N)C(=O)c1cccc(Oc2ccc(C(C)(C)C)cc2)c1	-1.56	82.4*	-7.5	x	-6.0
Cc1cccc(-c2cc3nc4c(c(N5CCOCC5)n3n2)CCCC4)c1	-0.77	25.7	2.9	84.7*	-16.0
COc1cccc(C(=O)Nc2nc3c(s2)CN(C)CC3)c1	-0.74	x	x	x	-1.0
O=C(NC1CCCCC1)Nn1c(-c2ccccc2)nc2ccccc2c1=O	x	2.9	2.2	7.5	x
CSc1ccc(/C=N/NC(=O)COc2ccc(Br)cc2Cl)cc1	x	13.3	28.4	x	x
N#CC(c1ccc(F)cc1)c1ccc(C(=O)c2ccc(F)cc2)cc1 (stereo unspecified)	-1.05	87.2*	-5.3	x	-11.0
SMILES	Pyk2 oligo antag	Mac1 fbg inh	CD11b adhes enh	tolC growth inh	E coli WT exp
COc1ccc(-c2c(C#N)c(SCC(=O)Nc3ccccc3)nc3c2CCCC3)cc1	-1.15	x	x	x	x
Cc1cc(C)cc(NCCC#N)c1	x	-6.2	3.7	x	x
O=C(Nc1nc(-c2ccccc2)cs1)c1cccs1	-2.89	34.5	-3.1	98.4*	-8.0
O=S(=O)(NCCSCc1ccc(Cl)cc1Cl)c1ccc2c(c1)OCCO2	-2.26	3.6	-7.4	x	-13.0
O=C(Cn1c(C(=O)N2CCc3ccccc3C2)cc2sccc21)c1ccccc1	-3.99*	-5.5	-1.7	29.0	-20.0
Cc1ccc(S(=O)(=O)NCc2ccncc2)cc1	1.41	69.0*	-4.6	-10.5	4.0
O=C(Nc1cccc(C(F)(F)F)c1)c1ccco1	-0.43	x	x	13.8	2.0
CN(CC(=O)Nc1ccncc1)S(=O)(=O)c1ccc(Br)cc1	-0.14	-4.5	-3.0	x	4.0
O=C(Nc1cnn(Cc2ccc(Cl)cc2Cl)c1)c1cc(-c2cccs2)on1	1.4	x	x	7.5	-1.0
O=C(Nc1ccc(-n2nncc2-c2ccco2)cc1)c1cccc(F)c1	-1.11	-31.8	0.7	9.6	-1.0
CC(C)n1c(-c2ccc(N(C)C)cc2)nc2ccccc21	-0.08	26.9	-1.4	47.1	6.0
CN1CC(c2ccccc2Cl)C2(COc3ccccc3C2=O)C12C(=O)Nc1ccccc12 (stereo unspecified)	-2.86	x	x	x	-8.0
O=C(CN(Cc1ccco1)C(=O)c1cccc(Cl)c1)Nc1c(Cl)cc(Cl)cc1Cl	-1.91	x	x	x	-7.0
O=C(NCc1ccco1)C(c1cccs1)N(Cc1ccccc1)C(=O)Cn1nnc2ccccc21 (stereo unspecified)	-3.28*	-3.6	0.8	7.9	-8.0
CCOC(=O)Cc1csc(NC(=O)COc2ccc(OC)cc2)n1	x	-7.2	-2.2	6.8	6.0
CC1Cc2cc(C3(O)C(=O)c4ccccc4C3=O)ccc2N1 (stereo unspecified)	1.16	-2.0	-2.1	-21.6	-6.0
O=C(Nc1ccc(Cl)cc1)NC1CCCCC1Cc1ccco1 (stereo unspecified)	-2.09	x	x	x	9.0
Cc1ccccc1N(C)S(=O)(=O)c1ccc2[nH]cc(C(=O)NCC3CCCO3)c(=O)c2c1 (stereo unspecified)	-3.17*	-14.0	-3.4	22.6	-9.0
CCCCCOCC1CC(C/C(C)=N/Nc2nc(-c3ccccc3)cs2)C(=O)O1 (stereo unspecified)	0.12	x	x	x	-3.0
Cc1cc(C)c2[nH]c(=O)c(C(c3nnnn3CC3CCCO3)N3CCCC(C)C3)cc2c1 (stereo unspecified)	1.52	-29.6	2.4	62.1*	-4.0
Clc1cccc(-c2nc(NCc3cccnc3)c3ccccc3n2)c1	-3.67*	-1.3	5.8	x	-7.0
CCOc1ccc(S(=O)(=O)NCc2ccncc2)cc1	0.36	98.0*	-6.6	x	-2.0
COCCN(CCOC)c1ncnc2c1cnn2-c1ccccc1	x	x	x	-7.7	x
Cc1cc2c(cc(C(=O)OCC(=O)NCc3cccs3)n2C(C)C)o1	-0.52	4.7	-2.4	74.5*	-8.0
COCCCNC(=O)CC(NS(=O)(=O)c1ccc(Cl)cc1)c1ccc(OC)cc1 (stereo unspecified)	-0.21	7.1	2.7	x	1.0
SMILES	Pyk2 oligo antag	Mac1 fbg inh	CD11b adhes enh	tolC growth inh	E coli WT exp
COCCOC(=O)C(C#N)c1nc2ccccc2nc1N1CCN(Cc2ccccc2)CC1 (stereo unspecified)	0.79	0.2	0.7	7.7	-3.0
O=C(Nc1cnn(Cc2ccc(Cl)cc2Cl)c1)c1noc2c1CCCC2	x	x	x	71.2*	-6.0
O=C(NCc1ccco1)C(c1ccco1)N(Cc1cccs1)C(=O)Cn1nnc2ccccc21 (stereo unspecified)	-3.82*	x	x	x	x
O=[N+]([O-])c1cccc(-c2nc(NCc3ccccc3)c3ccccc3n2)c1	-1.53	x	x	x	x
CN(C(=O)COc1cc(=O)n(C)c2ccccc12)c1ccc(Br)cc1	x	-9.9	8.2	13.3	-6.0
COC(=O)C(CC(=O)c1ccc(Br)cc1)n1ccnc1 (stereo unspecified)	x	13.2	-1.4	5.2	59.0*
O=c1c2c(nc3c(-c4ccc(Cl)cc4)c[nH]n13)CCCC2	-0.91	-13.7	3.6	100.0*	-2.0
